Measured values: article PMC4002122 (Chemical Research in Toxicology, 2014)

Key:
Type in all cases: in vitro ADME
Settings in all cases: 250 μM substrate, 5 μg protein, 60 min, 37 °C
UGT1A1 = target: T1, UGT1A1 (Homo sapiens, UniProt P22309); assay: Screening of recombinant UGT1A1 for glucuronidation activity
T1 sequence (P22309 26-533): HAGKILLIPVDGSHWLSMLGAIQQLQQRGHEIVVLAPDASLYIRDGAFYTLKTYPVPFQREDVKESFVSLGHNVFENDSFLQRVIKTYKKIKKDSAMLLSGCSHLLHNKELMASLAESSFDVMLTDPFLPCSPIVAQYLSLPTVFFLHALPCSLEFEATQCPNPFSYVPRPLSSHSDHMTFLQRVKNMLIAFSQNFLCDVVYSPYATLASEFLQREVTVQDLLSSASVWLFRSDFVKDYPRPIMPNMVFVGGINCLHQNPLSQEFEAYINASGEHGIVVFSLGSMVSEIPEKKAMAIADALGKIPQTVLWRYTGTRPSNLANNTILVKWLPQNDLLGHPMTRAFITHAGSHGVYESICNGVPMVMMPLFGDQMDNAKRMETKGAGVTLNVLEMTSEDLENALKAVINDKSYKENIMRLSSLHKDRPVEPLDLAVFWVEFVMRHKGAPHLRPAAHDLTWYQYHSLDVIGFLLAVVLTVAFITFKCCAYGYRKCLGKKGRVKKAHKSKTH
In short: (§1)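 UGT1A1, 1A3, 1A4 and 1A6–1A10 were His-tagged and expressed in baculovirus-infected Sf9 cells; UGT2B4, 2B7, 2B15 and 2B17 were commercial membranes run per supplier protocol. 5 μg membrane protein with 250 μM substrate, 2 mM UDP-GlcUA, Tris–HCl pH 7.4, MgCl2, saccharolactone, 2% DMSO; 37 °C, 60 min; no-substrate controls. Products measured by HPLC-UV/vis; β-glucuronidase hydrolysis separated O- from carboxyl glucuronides.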

UGT1A3 = target: T2, UGT1A3 (Homo sapiens, UniProt P35503); assay: Screening of recombinant UGT1A3 for glucuronidation activity
T2 sequence (P35503 29-534): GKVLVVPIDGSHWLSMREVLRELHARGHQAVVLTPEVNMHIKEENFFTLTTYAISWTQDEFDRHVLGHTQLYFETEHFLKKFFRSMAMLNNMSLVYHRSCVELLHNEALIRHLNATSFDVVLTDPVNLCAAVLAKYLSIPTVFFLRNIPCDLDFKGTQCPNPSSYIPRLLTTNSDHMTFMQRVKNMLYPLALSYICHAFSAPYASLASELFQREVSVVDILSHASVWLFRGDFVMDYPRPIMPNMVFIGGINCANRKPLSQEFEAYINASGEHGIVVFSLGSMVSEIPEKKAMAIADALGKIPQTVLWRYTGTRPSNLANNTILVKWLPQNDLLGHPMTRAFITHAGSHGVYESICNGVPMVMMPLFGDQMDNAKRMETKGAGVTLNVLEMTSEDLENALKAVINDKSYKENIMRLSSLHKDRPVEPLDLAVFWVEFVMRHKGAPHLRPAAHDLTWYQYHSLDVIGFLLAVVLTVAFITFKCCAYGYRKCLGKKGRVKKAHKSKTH
In short: as §1

UGT1A6 = target: T3, UGT1A6 (Homo sapiens, UniProt P19224); assay: Screening of recombinant UGT1A6 for glucuronidation activity
T3 sequence (P19224 27-532): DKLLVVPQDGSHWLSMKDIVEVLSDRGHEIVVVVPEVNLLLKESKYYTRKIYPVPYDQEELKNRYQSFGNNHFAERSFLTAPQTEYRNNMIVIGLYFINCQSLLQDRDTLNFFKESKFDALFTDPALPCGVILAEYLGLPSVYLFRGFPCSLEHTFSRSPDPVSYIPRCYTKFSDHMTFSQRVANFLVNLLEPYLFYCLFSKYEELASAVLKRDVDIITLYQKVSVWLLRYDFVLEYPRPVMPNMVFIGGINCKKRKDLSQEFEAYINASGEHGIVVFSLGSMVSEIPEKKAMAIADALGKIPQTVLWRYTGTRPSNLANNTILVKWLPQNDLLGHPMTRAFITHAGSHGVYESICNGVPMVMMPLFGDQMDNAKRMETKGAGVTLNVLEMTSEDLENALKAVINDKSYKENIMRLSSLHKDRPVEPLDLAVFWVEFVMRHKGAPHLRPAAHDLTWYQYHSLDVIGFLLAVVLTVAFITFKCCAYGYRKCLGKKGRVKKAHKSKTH
In short: as §1

UGT1A9 = target: T4, UGT1A9 (Homo sapiens, UniProt O60656); assay: Screening of recombinant UGT1A9 for glucuronidation activity
T4 sequence (O60656 26-530): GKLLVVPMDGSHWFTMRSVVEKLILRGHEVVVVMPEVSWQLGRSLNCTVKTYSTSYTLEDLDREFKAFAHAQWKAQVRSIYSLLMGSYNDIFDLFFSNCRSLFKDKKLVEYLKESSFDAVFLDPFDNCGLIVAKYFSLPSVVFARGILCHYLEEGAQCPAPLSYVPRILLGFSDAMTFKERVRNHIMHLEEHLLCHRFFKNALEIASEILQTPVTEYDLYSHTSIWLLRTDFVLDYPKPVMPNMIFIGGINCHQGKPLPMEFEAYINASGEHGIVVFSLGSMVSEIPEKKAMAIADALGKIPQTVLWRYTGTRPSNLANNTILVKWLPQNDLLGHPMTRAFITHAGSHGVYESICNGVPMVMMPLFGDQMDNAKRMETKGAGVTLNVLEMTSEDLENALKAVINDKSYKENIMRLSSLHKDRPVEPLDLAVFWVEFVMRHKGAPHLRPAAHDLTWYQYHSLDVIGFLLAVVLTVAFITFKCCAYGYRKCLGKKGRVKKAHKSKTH
In short: as §1

UGT1A10 = target: T5, UGT1A10 (Homo sapiens, UniProt Q9HAW8); assay: Screening of recombinant UGT1A10 for glucuronidation activity
T5 sequence (Q9HAW8 26-530): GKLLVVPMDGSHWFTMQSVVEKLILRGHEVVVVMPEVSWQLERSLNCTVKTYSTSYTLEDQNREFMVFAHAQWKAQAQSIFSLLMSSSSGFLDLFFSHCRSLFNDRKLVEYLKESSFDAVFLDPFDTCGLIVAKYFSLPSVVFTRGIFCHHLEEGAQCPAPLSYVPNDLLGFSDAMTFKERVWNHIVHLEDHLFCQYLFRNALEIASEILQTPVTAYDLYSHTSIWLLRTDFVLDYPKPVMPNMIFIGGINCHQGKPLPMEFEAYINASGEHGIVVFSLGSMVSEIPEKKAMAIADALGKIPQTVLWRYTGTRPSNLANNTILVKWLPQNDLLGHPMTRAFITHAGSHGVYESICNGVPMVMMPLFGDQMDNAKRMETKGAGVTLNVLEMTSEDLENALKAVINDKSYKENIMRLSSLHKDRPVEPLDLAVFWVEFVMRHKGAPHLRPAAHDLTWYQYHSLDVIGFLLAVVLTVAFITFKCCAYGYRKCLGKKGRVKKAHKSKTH
In short: as §1

Compound | glucuronidation activity (glucuronide formed) (UGT1A1) | glucuronidation activity (glucuronide formed) (UGT1A3) | glucuronidation activity (glucuronide formed) (UGT1A6) | glucuronidation activity (glucuronide formed) (UGT1A9) | glucuronidation activity (glucuronide formed) (UGT1A10)
COc1cc(/C=C/c2cc([N+](=O)[O-])c(O)c([N+](=O)[O-])c2)cc(OC)c1 [DNR-1, (E)-4-(3,5-dimethoxystyryl)-2,6-dinitrophenol] | No activity | No activity | No activity | No activity | No activity
COc1ccc(/C=C(/C(=O)O)c2cc(OC)c(OC)c(OC)c2)cc1O [NI-12a, (E)-3-(3-hydroxy-4-methoxyphenyl)-2-(3,4,5-trimethoxyphenyl)acrylic acid] | only the carboxyl metabolite | both COO- and O-glucuronides | not active | only the hydroxyl metabolite | only the hydroxyl metabolite
COc1ccc(C=Cc2cc(OC)cc(OC)c2/C=N/O)cc1 [NI-ST-05, (E)-2,4-dimethoxy-6-(4-methoxystyryl)benzaldehyde oxime] | catalyzed the formation of the C=N–O-glucuronide | inactive | inactive | catalyzed the formation of the C=N–O-glucuronide | catalyzed the formation of the C=N–O-glucuronide
